From ChEMBL document CHEMBL4373647, “Design, synthesis, and antimicrobial evaluation of 1,4-dihydroindeno[1,2-c]pyrazole tethered carbohydrazide hybrids: exploring their in silico ADMET, ergosterol inhibition and ROS inducing potential” (Medchemcomm, 2019)
In brackets after ≈: the same amount, converted by molar mass. Activity calls are given as the source filed them. The calls are words filed in the database; no cut-off is given here.

How the values were obtained:
Format in all cases: functional
Staphylococcus aureus [1] = test: Ratio of MBC to MIC against Staphylococcus aureus MTCC 96
Micrococcus luteus [2] = test: Ratio of MBC to MIC against Micrococcus luteus MTCC 2470
Micrococcus luteus [3] = test: Antibacterial activity against Micrococcus luteus MTCC 2470 assessed as inhibition of bacterial growth incubated for 24 hrs by agar well diffusion method; conditions: MTCC 2470, 24 h
Procedure, shortened: (§1)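 Strains from MTCC; inoculum at 0.5 McFarland spread on Mueller-Hinton agar; 6 mm wells loaded with compound over 125–0.97 µg/mL; ciprofloxacin positive control (same range), DMSO negative control. Plates held 24 h at 37 °C; MIC taken as lowest concentration giving a clear inhibition zone. Triplicate runs, mean MIC reported.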

Staphylococcus aureus [4] = test: Antibacterial activity against Staphylococcus aureus MTCC 96 assessed as inhibition of bacterial growth incubated for 24 hrs by agar well diffusion method; conditions: MTCC 96, 24 h; procedure, shortened: as §1
Bacillus subtilis [5] = test: Antibacterial activity against Bacillus subtilis MTCC 121 assessed as inhibition of bacterial growth incubated for 24 hrs by agar well diffusion method; conditions: MTCC 121, 24 h; procedure, shortened: as §1
Escherichia coli [6] = test: Antibacterial activity against Escherichia coli MTCC 739 assessed as inhibition of bacterial growth incubated for 24 hrs by agar well diffusion method; conditions: MTCC 739, 24 h; procedure, shortened: as §1
Raoultella planticola [7] = test: Antibacterial activity against Klebsiella planticola MTCC 530 assessed as inhibition of bacterial growth incubated for 24 hrs by agar well diffusion method; conditions: MTCC 530, 24 h; procedure, shortened: as §1
Candida albicans [8] = test: Antifungal activity against Candida albicans MTCC 3017 assessed as inhibition of fungal growth incubated for 24 hrs by agar well diffusion method; conditions: MTCC 3017, 24 h
Procedure, shortened: (§2)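 Candida strains from MTCC, pre-cultured and spread on Mueller Hinton agar. Wells received compound dissolved in 10% DMSO, 125–0.97 µg/mL; miconazole standard over the same range, DMSO negative control. After 24 h at 37 °C, MIC was read as the lowest concentration giving an inhibition zone. Duplicate experiments, means given.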

Candida albicans [9] = test: Antifungal activity against Candida albicans MTCC 1637 assessed as inhibition of fungal growth incubated for 24 hrs by agar well diffusion method; conditions: MTCC 1637, 24 h; procedure, shortened: as §2
Candida albicans [10] = test: Antifungal activity against Candida albicans MTCC 3018 assessed as inhibition of fungal growth incubated for 24 hrs by agar well diffusion method; conditions: MTCC 3018, 24 h; procedure, shortened: as §2
Candida parapsilosis [11] = test: Antifungal activity against Candida parapsilosis MTCC 1744 assessed as inhibition of fungal growth incubated for 24 hrs by agar well diffusion method; conditions: Lodderomyces parapsilosis, MTCC 1744, 24 h; procedure, shortened: as §2
Nakaseomyces glabratus [12] = test: Antifungal activity against Candida glabrata MTCC 3019 assessed as inhibition of fungal growth incubated for 24 hrs by agar well diffusion method; conditions: MTCC 3019, 24 h; procedure, shortened: as §2
Micrococcus luteus [13] = test: Bactericidal activity against Micrococcus luteus MTCC 2470 assessed as bacterial killing incubated for 24 hrs; conditions: MTCC 2470, 24 h
Procedure, shortened: (§3)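 Broth tube assay: compound at 0–125 µg/mL in Mueller Hinton broth, overnight culture added to 0.5 McFarland (1.5 × 10^8 cfu/mL), held 24 h at 37 °C. 10 µL from each tube plated on Mueller Hinton agar. MBC is the lowest concentration that kills the strain. Duplicates, means reported.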

Staphylococcus aureus [14] = test: Bactericidal activity against Staphylococcus aureus MLS-16 MTCC 2940 assessed as bacterial killing incubated for 24 hrs; conditions: MLS-16 MTCC 2940, 24 h; procedure, shortened: as §3
Bacillus subtilis [15] = test: Bactericidal activity against Bacillus subtilis MTCC 121 assessed as bacterial killing incubated for 24 hrs; conditions: MTCC 121, 24 h; procedure, shortened: as §3
Escherichia coli [16] = test: Bactericidal activity against Escherichia coli MTCC 739 assessed as bacterial killing incubated for 24 hrs; conditions: MTCC 739, 24 h; procedure, shortened: as §3
Pseudomonas aeruginosa [17] = test: Bactericidal activity against Pseudomonas aeruginosa MTCC 2453 assessed as bacterial killing incubated for 24 hrs; conditions: MTCC 2453, 24 h; procedure, shortened: as §3
Raoultella planticola [18] = test: Bactericidal activity against Klebsiella planticola MTCC 530 assessed as bacterial killing incubated for 24 hrs; conditions: MTCC 530, 24 h; procedure, shortened: as §3
Pichia kudriavzevii [19] = test: Antifungal activity against Candida krusei MTCC 3020 assessed as inhibition of fungal growth incubated for 24 hrs by agar well diffusion method; conditions: MTCC 3020, 24 h; procedure, shortened: as §2
Pichia kudriavzevii [20] = test: Fungicidal activity against Candida krusei MTCC 3020 assessed as fungal killing incubated for 24 hrs; conditions: MTCC 3020, 24 h
Procedure, shortened: (§4)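 Compound at 125–0.97 µg/mL in Mueller Hinton broth in microcentrifuge tubes, each Candida strain added, held 24 h at 37 °C. 10 µL of the treated suspension plated on Mueller Hinton agar and incubated a further 24 h at 37 °C. MFC is the lowest concentration that kills the strain. Duplicates, means reported.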

Candida albicans [21] = test: Fungicidal activity against Candida albicans MTCC 183 assessed as fungal killing incubated for 24 hrs; procedure, shortened: as §4
Candida albicans [22] = test: Fungicidal activity against Candida albicans MTCC 227 assessed as fungal killing incubated for 24 hrs; conditions: MTCC 227, 24 h; procedure, shortened: as §4
Candida albicans [23] = test: Fungicidal activity against Candida albicans MTCC 1637 assessed as fungal killing incubated for 24 hrs; conditions: MTCC 1637, 24 h; procedure, shortened: as §4
Candida albicans [24] = test: Fungicidal activity against Candida albicans MTCC 4748 assessed as fungal killing incubated for 24 hrs; conditions: MTCC 4748, 24 h; procedure, shortened: as §4
Candida albicans [25] = test: Fungicidal activity against Candida albicans MTCC 7315 assessed as fungal killing incubated for 24 hrs; conditions: MTCC 7315, 24 h; procedure, shortened: as §4
Candida parapsilosis [26] = test: Fungicidal activity against Candida parapsilosis MTCC 1744 assessed as fungal killing incubated for 24 hrs; conditions: Lodderomyces parapsilosis, MTCC 1744, 24 h; procedure, shortened: as §4
Nakaseomyces glabratus [27] = test: Fungicidal activity against Candida glabrata MTCC 3019 assessed as fungal killing incubated for 24 hrs; conditions: MTCC 3019, 24 h; procedure, shortened: as §4
Staphylococcus aureus [28] = test: Ratio of MBC to MIC against Staphylococcus aureus MLS-16 MTCC 2940
Candida albicans [29] = test: Ratio of MFC to MIC against Candida albicans MTCC 227
Procedure, shortened: (§5)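 MIC by agar well diffusion: Candida lawns on Mueller-Hinton agar, wells loaded with compound in 10% DMSO (125–0.97 µg/mL), 24 h at 37 °C, lowest concentration giving an inhibition zone. MFC: compound in Mueller-Hinton broth (125–0.97 µg/mL) with yeast, 24 h at 37 °C, 10 µL plated on agar, lowest killing concentration after 24 h. Ratio is MFC/MIC.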

Candida albicans [30] = test: Ratio of MFC to MIC against Candida albicans MTCC 1637
Candida albicans [31] = test: Ratio of MFC to MIC against Candida albicans MTCC 3018; procedure, shortened: as §5
Candida parapsilosis [32] = test: Ratio of MFC to MIC against Candida parapsilosis MTCC 1744; procedure, shortened: as §5
Nakaseomyces glabratus [33] = test: Ratio of MFC to MIC against Candida glabrata MTCC 3019; procedure, shortened: as §5
Escherichia coli [34] = test: Ratio of MBC to MIC for Escherichia coli MTCC 739
Pseudomonas aeruginosa [35] = test: Ratio of MBC to MIC for Pseudomonas aeruginosa MTCC 2453
Raoultella planticola [36] = test: Ratio of MBC to MIC for Klebsiella planticola MTCC 530

| Compound | Ratio (Staphylococcus aureus [1]) | Ratio (Micrococcus luteus [2]) | MIC (Micrococcus luteus [3]) [µg/mL] | MIC (Staphylococcus aureus [4]) [µg/mL] | MIC (Bacillus subtilis [5]) [µg/mL] | MIC (Escherichia coli [6]) [µg/mL] | MIC (Raoultella planticola [7]) [µg/mL] | MIC (Candida albicans [8]) [µg/mL] | MIC (Candida albicans [9]) [µg/mL] | MIC (Candida albicans [10]) [µg/mL] | MIC (Candida parapsilosis [11]) [µg/mL] | MIC (Nakaseomyces glabratus [12]) [µg/mL] | MBC (Micrococcus luteus [13]) [µg/mL] | MBC (Staphylococcus aureus [14]) [µg/mL] | MBC (Bacillus subtilis [15]) [µg/mL] | MBC (Escherichia coli [16]) [µg/mL] | MBC (Pseudomonas aeruginosa [17]) [µg/mL] | MBC (Raoultella planticola [18]) [µg/mL] | MIC (Pichia kudriavzevii [19]) [µg/mL] | MFC (Pichia kudriavzevii [20]) [µg/mL] | further results |
| --- | --- | --- | --- | --- | --- | --- | --- | --- | --- | --- | --- | --- | --- | --- | --- | --- | --- | --- | --- | --- | --- |
| COc1ccc2c(c1)Cc1c(C(=O)N/N=C/c3ccc(O)c(OC)c3)n[nH]c1-2 | 2 | 2 | 3.9 (≈ 10.3 µM) | 3.9 (≈ 10.3 µM) | 7.8 (≈ 20.6 µM) | 3.9 (≈ 10.3 µM) | 3.9 (≈ 10.3 µM) | 3.9 (≈ 10.3 µM) | 7.8 (≈ 20.6 µM) | 7.8 (≈ 20.6 µM) | 7.8 (≈ 20.6 µM) | 7.8 (≈ 20.6 µM) | 7.8 (≈ 20.6 µM) | 7.8 (≈ 20.6 µM) | 15.6 (≈ 41.2 µM) | 7.8 (≈ 20.6 µM) | 15.6 (≈ 41.2 µM) | 7.8 (≈ 20.6 µM) | 7.8 (≈ 20.6 µM) | 15.6 (≈ 41.2 µM) | MFC (Candida albicans [21]; MTCC 183, 24 h): 31.2 µg/mL (≈ 82.5 µM); MFC (Candida albicans [22]): 7.8 µg/mL (≈ 20.6 µM); MFC (Candida albicans [23]): 15.6 µg/mL (≈ 41.2 µM); MFC (Candida albicans [24]): 15.6 µg/mL (≈ 41.2 µM); MFC (Candida albicans [25]): 15.6 µg/mL (≈ 41.2 µM); MFC (Candida parapsilosis [26]): 15.6 µg/mL (≈ 41.2 µM); MFC (Nakaseomyces glabratus [27]): 15.6 µg/mL (≈ 41.2 µM); Ratio (Staphylococcus aureus [28]): 2; Ratio (Candida albicans [29]): 2; Ratio (Candida albicans [30]): 2; Ratio (Candida albicans [31]): 2; Ratio (Candida parapsilosis [32]): 2; Ratio (Nakaseomyces glabratus [33]): 2; Ratio (Escherichia coli [34]): 2; Ratio (Pseudomonas aeruginosa [35]): 2; Ratio (Raoultella planticola [36]): 2 |
| O=C(N/N=C/c1ccc(O)cc1)c1n[nH]c2c1Cc1cc(F)ccc1-2 | 2 | 2 | 7.8 (≈ 23.2 µM) | 3.9 (≈ 11.6 µM) | 7.8 (≈ 23.2 µM) | 3.9 (≈ 11.6 µM) | 7.8 (≈ 23.2 µM) | 7.8 (≈ 23.2 µM) | 15.6 (≈ 46.4 µM) | 15.6 (≈ 46.4 µM) | 15.6 (≈ 46.4 µM) | 15.6 (≈ 46.4 µM) | 15.6 (≈ 46.4 µM) | 7.8 (≈ 23.2 µM) | 15.6 (≈ 46.4 µM) | 7.8 (≈ 23.2 µM) | 15.6 (≈ 46.4 µM) | 15.6 (≈ 46.4 µM) | 15.6 (≈ 46.4 µM) | 31.2 (≈ 92.8 µM) | MFC (Candida albicans [21]): inactive; MFC (Candida albicans [22]): 15.6 µg/mL (≈ 46.4 µM); MFC (Candida albicans [23]): 31.2 µg/mL (≈ 92.8 µM); MFC (Candida albicans [24]): 31.2 µg/mL (≈ 92.8 µM); MFC (Candida albicans [25]): 31.2 µg/mL (≈ 92.8 µM); MFC (Candida parapsilosis [26]): 31.2 µg/mL (≈ 92.8 µM); MFC (Nakaseomyces glabratus [27]): 31.2 µg/mL (≈ 92.8 µM); Ratio (Staphylococcus aureus [28]): 2; Ratio (Candida albicans [29]): 2; Ratio (Candida albicans [30]): 2; Ratio (Candida albicans [31]): 2; Ratio (Candida parapsilosis [32]): 2; Ratio (Nakaseomyces glabratus [33]): 2; Ratio (Escherichia coli [34]): 2; Ratio (Pseudomonas aeruginosa [35]): 2; Ratio (Raoultella planticola [36]): 2 |
| COc1ccc2c(c1)Cc1c(C(=O)N/N=C/c3c(F)cc(F)cc3F)n[nH]c1-2 | 2 | 2 | 7.8 (≈ 20.2 µM) | 3.9 (≈ 10.1 µM) | 7.8 (≈ 20.2 µM) | 3.9 (≈ 10.1 µM) | 7.8 (≈ 20.2 µM) | 3.9 (≈ 10.1 µM) | 15.6 (≈ 40.4 µM) | 7.8 (≈ 20.2 µM) | 15.6 (≈ 40.4 µM) | 15.6 (≈ 40.4 µM) | 15.6 (≈ 40.4 µM) | 7.8 (≈ 20.2 µM) | 15.6 (≈ 40.4 µM) | 7.8 (≈ 20.2 µM) | 15.6 (≈ 40.4 µM) | 15.6 (≈ 40.4 µM) | 15.6 (≈ 40.4 µM) | 31.2 (≈ 80.8 µM) | MFC (Candida albicans [21]): inactive; MFC (Candida albicans [22]): 15.6 µg/mL (≈ 40.4 µM); MFC (Candida albicans [23]): 31.2 µg/mL (≈ 80.8 µM); MFC (Candida albicans [24]): 31.2 µg/mL (≈ 80.8 µM); MFC (Candida albicans [25]): 31.2 µg/mL (≈ 80.8 µM); MFC (Candida parapsilosis [26]): 31.2 µg/mL (≈ 80.8 µM); MFC (Nakaseomyces glabratus [27]): 31.2 µg/mL (≈ 80.8 µM); Ratio (Staphylococcus aureus [28]): 2; Ratio (Candida albicans [29]): 2; Ratio (Candida albicans [30]): 2; Ratio (Candida albicans [31]): 2; Ratio (Candida parapsilosis [32]): 2; Ratio (Nakaseomyces glabratus [33]): 2; Ratio (Escherichia coli [34]): 2; Ratio (Pseudomonas aeruginosa [35]): 2; Ratio (Raoultella planticola [36]): 2 |
